Sampled rows, rich in hits. Any-hit rate of the full collection: about 2.5%.
Rce1 inhib: yeast Rce1p protease inhibitors, primary screen, biochemical, fluorescence, cell-free homogeneous | calls only | actives 0.27% (n = 290,000) | CAAX prenyl protease 2 (Saccharomyces cerevisiae (strain ATCC 204508 / S288c)), Q03530 | AID 2563, 2010 | yeast membranes, quenched prenylated peptide cleavage fluorescence;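 active = fall in fluorescence gain of 50% or more versus controls, with final raw signal at or below 3038400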
MEKK3 PB1 HTS: modulators of MEKK3-MEK5 PB1 binding, primary screen, biochemical, wildtype MEKK3, multiplex bead flow cytometry, Alexa488-MEK5; Mitogen-activated protein kinase kinase kinase 3 (Homo sapiens), Q99759; bead-based flow cytometry, Alexa488-MEK5 binding to MEKK3; actives lie on both sides; 0 = blocked by unlabeled MEK5, 100 = vehicle; binding response (% of control), % at 10 µM; actives 1.4% (n = 290,000); AID 1529, 2009;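 active = binding response more than 3 SD above or below the average of its plate-row segment, actives on both sides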;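 note: Alexa488 bead fluorescence after subtracting the streptavidin-only scavenger bead signal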
Target sequence (Q99759 whole entry, looked up): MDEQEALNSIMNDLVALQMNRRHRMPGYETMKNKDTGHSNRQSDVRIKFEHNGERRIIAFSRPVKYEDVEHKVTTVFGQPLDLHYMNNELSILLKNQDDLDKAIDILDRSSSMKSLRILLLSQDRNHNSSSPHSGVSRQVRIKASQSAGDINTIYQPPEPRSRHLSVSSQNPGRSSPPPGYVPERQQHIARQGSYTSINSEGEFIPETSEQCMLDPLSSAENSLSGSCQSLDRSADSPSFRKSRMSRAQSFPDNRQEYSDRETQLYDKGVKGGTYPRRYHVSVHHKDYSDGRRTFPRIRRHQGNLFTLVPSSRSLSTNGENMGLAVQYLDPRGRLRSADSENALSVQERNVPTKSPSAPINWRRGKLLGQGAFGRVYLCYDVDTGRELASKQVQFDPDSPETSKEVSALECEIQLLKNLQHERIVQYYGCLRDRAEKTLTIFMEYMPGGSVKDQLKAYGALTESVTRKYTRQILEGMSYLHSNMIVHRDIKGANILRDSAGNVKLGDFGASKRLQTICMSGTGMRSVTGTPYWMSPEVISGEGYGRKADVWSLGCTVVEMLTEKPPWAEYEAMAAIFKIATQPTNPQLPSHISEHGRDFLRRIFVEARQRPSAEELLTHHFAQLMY
T cell HTS: modulators of CD8 T cell-vesicle binding, primary screen, mouse 2C CD8+ T cells, flow cytometry; AID 2052, 2009; 2C CD8+ T cell-vesicle binding; stronger effect = lower value; actives 0.068% (n = 330,000); response (vesicle binding), % at 7 µM;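 active = response, share of CD8 T cells binding vesicles, and their 90th percentile fluorescence all below set limits, cut at about 80% in these data, passing the limit was not always enough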;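 note: values below 100% mean blocked vesicle binding to the CD8+ T cells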
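Assay system: 2C TCR transgenic mouse naive CD8+ T cells, MACS-purified | Read-out: CD8+ gate FL2 mean fluorescence as % of same-row positive control | Signal: High-throughput flow cytometry with anti-B7-1 and anti-CD8 staining | Timing: Binding step 1.5 h, 37 °C, antibody labelling 20 min, ice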
MEKK2 mut-MEK5: MEK5 binding signal on mutant MEKK2 PB1, primary screen, biochemical, multiplex bead flow cytometry, Alexa488-MEK5 | percent response, % at 10 µM | actives 0.35% (n = 290,000) | AID 1530, 2009 | Alexa488-MEK5 binding to MEKK2 mutant; in the data active = percent response above about 24%, passing the limit was not always enough
MEKK2 WT-MEK5: modulators of MEK5 binding to wildtype MEKK2, primary screen, biochemical, multiplex bead flow cytometry, Alexa488-MEK5; Mitogen-activated protein kinase kinase kinase 2 (Homo sapiens), Q9Y2U5; Alexa488-MEK5 binding to MEKK2 WT; actives lie on both sides; binding response (% of control), % at 10 µM; actives 1.1% (n = 290,000); in the data active = binding response below about 67% or above about 130%
UCH37 DUB inh: inhibitors of human UCH37 deubiquitinase, primary screen, biochemical, Ub-AMC cleavage, fluorescence | purified proteasome/UCH37 | AID 588478, 2011 | actives 0.33% (n = 330,000) | Ubiquitin carboxyl-terminal hydrolase isozyme L5 (Homo sapiens), Q9Y5K5 | inhibition, % (concentration not given with the values);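 active = mean inhibition over replicate wells above about 20%, limit read from the data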
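Schedule: 30 min plus 25 min, room temperature / Material: human UCH37 within purified proteasomes / Technique: AMC fluorescence intensity at 355/460 nm / Buffer or medium: pH 7.4 Tris-HCl (50 mM) with ovalbumin, ATP-MgCl2, DTT / Controls: wells without proteasome as full block, compound-free enzyme plus substrate as uninhibited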
MEKK2wt confirm: modulators of MEK5 binding to wildtype MEKK2, confirmation, biochemical, single concentration, multiplex bead flow cytometry | shares compounds with MEKK3 PB1 HTS | Alexa488-MEK5 binding to MEKK2 WT; actives lie on both sides | binding response (% of control), % at 10 µM | actives 2.4% (n = 5,900) | AID 1892, 2009; in the data active = binding response below about 16% or above about 210%; inactive = in between
MEKK2mut confirm: mutant MEKK2 PB1-MEK5 binding signal retest – biochemical, single concentration, multiplex bead flow cytometry, confirmation; shares compounds with MEKK3 PB1 HTS; Alexa488-MEK5 binding to MEKK2 mutant; percent response, % at 10 µM; actives 2% (n = 5,900); in the data active = percent response mostly above about 71%, no sharp cut-off; inactive = mostly below about 38%;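 note: higher means compound restores mutant binding toward wildtype level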
MEKK3-MEK5 inh: MEKK3 wild-type PB1 binding to MEK5, inhibitors, confirmation, biochemical, bead multiplex flow cytometry, single concentration, wildtype. shares compounds with MEKK3 PB1 HTS. Alexa488-MEK5 binding to MEKK3; stronger effect = lower value. binding response (% of control), % at 10 µM. actives 1.8% (n = 5,900). AID 1894, 2009;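 active = binding response below 72% of control, or above a set upper limit, though filed actives all read lower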
Each line names hits and unclear results; the compound was inactive in the other large screens (follow-up assays come after a bar, where shown); [ ] = another dose, or the depositor's remark.

CCOC(=O)c1ccc(NC(=O)c2nn(CC)cc2Br)cc1	MEKK3 PB1 HTS 0.0[inhibitor], MEKK2 WT-MEK5 -4.0[inhibitor] | MEKK2wt confirm inactive | MEKK2mut confirm inactive | MEKK3-MEK5 inh inactive
Cc1cccc(C)c1N/C=C/c1onc(C)c1[N+](=O)[O-]	none
CCOc1ccccc1NC(=O)C(OC(=O)c1ccccc1)c1ccccc1 (stereo not given)	MEKK3 PB1 HTS 130 | MEKK2wt confirm inactive | MEKK2mut confirm inactive | MEKK3-MEK5 inh inactive
CCC1(CC)C(=O)C2=C3C1[C@H](C(=O)OC)CC(C(=O)OC)C[C@H]3n1c(=O)n(-c3ccccc3)c(=O)n1[C@H]2C (stereo not given in full)	MEKK3 PB1 HTS 80[inhibitor] | MEKK2wt confirm inactive | MEKK2mut confirm inactive | MEKK3-MEK5 inh inactive
Cc1ncc(CO)c(C=NNC(=O)c2cc(Br)ccc2O)c1O	none (no result: Rce1 inhib, MEKK3 PB1 HTS, T cell HTS, MEKK2 mut-MEK5, MEKK2 WT-MEK5)
O=C(CN1CCN(c2ccccc2)CC1)Nc1ccc(Oc2ccccc2)cc1	MEKK3 PB1 HTS 2.0[inhibitor], MEKK2 WT-MEK5 1.0[inhibitor] | MEKK2wt confirm inactive | MEKK2mut confirm inactive | MEKK3-MEK5 inh inactive
Cc1cc2cc(CNC(=O)c3ccco3)ccc2n1C	none
Cc1cc(C=NNC(=O)C(O)(c2ccccc2)c2ccccc2)c(C)n1-c1cccc(C(=O)O)c1	none (no result: Rce1 inhib, MEKK3 PB1 HTS, T cell HTS, MEKK2 mut-MEK5, MEKK2 WT-MEK5)
CC1=C(c2ccccc2)[N+](=O)C2(CCCC2)N1[O-]	none
CC(=O)Nc1ccc(/C(C)=N/NS(=O)(=O)c2ccccc2)cc1	MEKK3 PB1 HTS 128.0 (no result: UCH37 DUB inh) | MEKK2wt confirm inactive | MEKK2mut confirm inactive | MEKK3-MEK5 inh inactive
COc1nccnc1NS(=O)(=O)c1ccc(NC(=O)c2ccc(F)cc2)cc1	none
O=C(Nc1ccon1)c1cccc(C(F)(F)F)c1	MEKK3 PB1 HTS 70.0[inhibitor] | MEKK2wt confirm inactive | MEKK2mut confirm inactive | MEKK3-MEK5 inh inactive
CCOC(=O)c1ccc(NC(=S)Nc2ccccc2)cc1	MEKK3 PB1 HTS 64.0[inhibitor] (no result: Rce1 inhib) | MEKK2wt confirm inactive | MEKK2mut confirm inactive | MEKK3-MEK5 inh inactive
COc1ccc(O)c(C=NNC(=O)c2ccc(N3CCCC3=O)cc2)c1	none (no result: Rce1 inhib, MEKK3 PB1 HTS, T cell HTS, MEKK2 mut-MEK5, MEKK2 WT-MEK5)
Cn1c(C=Nc2nc3ccccc3[nH]2)nc2ccccc21	none (no result: Rce1 inhib, MEKK3 PB1 HTS, T cell HTS, MEKK2 mut-MEK5, MEKK2 WT-MEK5)
NC(=O)CSc1nnc(Cc2ccc3c(c2)OCO3)o1	MEKK3 PB1 HTS 143 | MEKK2wt confirm 1.0[inhibitor] | MEKK2mut confirm inactive | MEKK3-MEK5 inh 2.0
Cc1ncc(CO)c(/C=N/NC(=O)c2ccccc2Br)c1O	MEKK2 WT-MEK5 5.0[inhibitor] (no result: UCH37 DUB inh) | MEKK2wt confirm inactive | MEKK2mut confirm inactive | MEKK3-MEK5 inh inactive
CC(C)c1ccc(NC(=O)c2csnn2)cc1	none
